Source: ChEMBL document CHEMBL4368872, “Synthesis and anticonvulsant activity of phenoxyacetyl derivatives of amines, including aminoalkanols and amino acids” (Medchemcomm, 2018)
Activity calls are given as the source filed them.

Key:
[1] = Neurotoxicity in Sprague-Dawley rat at 30 mg/kg, po measured after 4 hrs by rotarod test; format: toxicity, organism-based; settings: in vivo
How it was run: (§1)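 Rat neurotoxicity after i.p. or p.o. dosing was scored as animals impaired / animals tested at each time point. For p.o. dosing, TD50 was obtained by probit analysis.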

[2] = Neurotoxicity in Sprague-Dawley rat at 30 mg/kg, po measured after 2 hrs by rotarod test; format: toxicity, organism-based; settings: in vivo; how it was run: as §1
Mus musculus [3] = test: Anticonvulsant activity in CF-1 mouse model of maximal electroshock-induced seizure assessed as suppression of tonic hind limb extension at 30 mg/kg, ip measured at 0.5 hrs post dose; format: functional, organism-based
How it was run: (§2)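 Mice dosed i.p. and given maximal electroshock at 50 mA. Read-out is protection, reported as number protected / number tested at 0.25, 0.5, 1 and 4 h after dosing.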

Mus musculus [4] = test: Anticonvulsant activity in CF-1 mouse model of maximal electroshock-induced seizure assessed as suppression of tonic hind limb extension at 300 mg/kg, ip measured at 0.5 hrs post dose; format: functional, organism-based; how it was run: as §2
Mus musculus [5] = test: Anticonvulsant activity in CF-1 mouse model of maximal electroshock-induced seizure assessed as suppression of tonic hind limb extension at 30 mg/kg, ip measured at 4 hrs post dose; format: functional, organism-based; how it was run: as §2
Mus musculus [6] = test: Anticonvulsant activity in CF-1 mouse model of maximal electroshock-induced seizure assessed as suppression of tonic hind limb extension at 100 mg/kg, ip measured at 4 hrs post dose; format: functional, organism-based; how it was run: as §2
Mus musculus [7] = test: Anticonvulsant activity in CF-1 mouse model of maximal electroshock-induced seizure assessed as suppression of tonic hind limb extension at 300 mg/kg, ip measured at 4 hrs post dose; format: functional, organism-based; how it was run: as §2
Mus musculus [8] = test: Anticonvulsant activity in CF-1 mouse model of subcutaneous pentylenetetrazole-induced seizure assessed as reduction in convulsions at 30 mg/kg, ip measured at 0.5 hrs post dose; format: functional, organism-based
How it was run: (§3)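 Mice dosed i.p., then given pentylenetetrazole 85 mg/kg in 0.9% NaCl s.c. into the posterior midline of the neck. Seizures watched for at least 30 min. Scored as protected / tested at 0.5 and 4 h.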

Mus musculus [9] = test: Anticonvulsant activity in CF-1 mouse model of subcutaneous pentylenetetrazole-induced seizure assessed as reduction in convulsions at 100 mg/kg, ip measured at 0.5 hrs post dose; format: functional, organism-based; how it was run: as §3
Mus musculus [10] = test: Anticonvulsant activity in CF-1 mouse model of subcutaneous pentylenetetrazole-induced seizure assessed as reduction in convulsions at 300 mg/kg, ip measured at 0.5 hrs post dose; format: functional, organism-based; how it was run: as §3
Mus musculus [11] = test: Anticonvulsant activity in CF-1 mouse model of subcutaneous pentylenetetrazole-induced seizure assessed as reduction in convulsions at 30 mg/kg, ip measured at 4 hrs post dose; format: functional, organism-based; how it was run: as §3
Mus musculus [12] = test: Anticonvulsant activity in CF-1 mouse model of subcutaneous pentylenetetrazole-induced seizure assessed as reduction in convulsions at 100 mg/kg, ip measured at 4 hrs post dose; format: functional, organism-based; how it was run: as §3
Mus musculus [13] = test: Anticonvulsant activity in CF-1 mouse model of subcutaneous pentylenetetrazole-induced seizure assessed as reduction in convulsions at 300 mg/kg, ip measured at 4 hrs post dose; format: functional, organism-based; how it was run: as §3
[14] = Neurotoxicity in CF-1 mouse at 30 mg/kg, ip measured after 0.5 hrs by rotarod test; format: toxicity, organism-based; settings: in vivo
How it was run: (§4)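 Mice dosed i.p. were placed on a 1 in. knurled rod turning at 6 rpm. Toxicity was scored as failure to keep balance for at least 1 min, i.e. falling off three or more times. Results are reported as animals showing toxicity / animals tested at each time point.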

[15] = Neurotoxicity in CF-1 mouse at 300 mg/kg, ip measured after 0.5 hrs by rotarod test; format: toxicity, organism-based; settings: in vivo; how it was run: as §4
[16] = Neurotoxicity in CF-1 mouse at 30 mg/kg, ip measured after 4 hrs by rotarod test; format: toxicity, organism-based; settings: in vivo; how it was run: as §4
[17] = Neurotoxicity in CF-1 mouse at 100 mg/kg, ip measured after 4 hrs by rotarod test; format: toxicity, organism-based; settings: in vivo; how it was run: as §4
[18] = Neurotoxicity in CF-1 mouse at 300 mg/kg, ip measured after 4 hrs by rotarod test; format: toxicity, organism-based; settings: in vivo; how it was run: as §4
Rattus norvegicus [19] = test: Anticonvulsant activity in Sprague-Dawley rat model of maximal electroshock-induced seizure assessed as suppression of tonic hind limb extension at 30 mg/kg, po measured at 1 hr post dose; format: functional, organism-based
How it was run: (§5)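 Rats given 30 mg/kg p.o. and tested by maximal electroshock at 150 mA. Scored as number protected / number tested (4 per group) at 0.25, 0.5, 1, 2 and 4 h after dosing.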

Rattus norvegicus [20] = test: Anticonvulsant activity in Sprague-Dawley rat model of maximal electroshock-induced seizure assessed as suppression of tonic hind limb extension at 30 mg/kg, po measured at 2 hrs post dose; format: functional, organism-based; how it was run: as §5
Rattus norvegicus [21] = test: Anticonvulsant activity in Sprague-Dawley rat model of maximal electroshock-induced seizure assessed as suppression of tonic hind limb extension at 30 mg/kg, po measured at 4 hrs post dose; format: functional, organism-based; how it was run: as §5
[22] = Neurotoxicity in Sprague-Dawley rat at 30 mg/kg, po measured after 0.25 hrs by rotarod test; format: toxicity, organism-based; settings: in vivo; how it was run: as §1
[23] = Neurotoxicity in Sprague-Dawley rat at 30 mg/kg, po measured after 0.5 hrs by rotarod test; format: toxicity, organism-based; settings: in vivo; how it was run: as §1
[24] = Neurotoxicity in Sprague-Dawley rat at 30 mg/kg, po measured after 1 hr by rotarod test; format: toxicity, organism-based; settings: in vivo; how it was run: as §1
[25] = Neurotoxicity in Sprague-Dawley rat at 100 mg/kg, ip measured after 2 hrs by rotarod test; format: toxicity, organism-based; settings: Sprague-Dawley, in vivo; how it was run: as §1
Mus musculus [26] = test: Anticonvulsant activity in CF-1 mouse assessed as protection against 44 mA current-induced seizure at 40 to 80 mg/kg, ip after 0.5 hrs by 6 Hz psychomotor test; format: functional
[27] = Neurotoxicity in CF-1 mouse at 100 mg/kg, ip measured after 0.5 hrs by rotarod test; format: toxicity, organism-based; settings: in vivo; how it was run: as §4
Mus musculus [28] = test: Anticonvulsant activity in CF-1 mouse assessed as protection against 44 mA current-induced seizure at 30 mg/kg, ip after 0.5 hrs by 6 Hz psychomotor test; format: functional, organism-based
How it was run: (§6)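 Mice dosed i.p. (30, 100, 300 mg/kg; one line at 120 mg/kg read at 15 min). Corneal stimulation at 6 Hz, 44 mA for 3 s from a constant-current device induces a psychomotor seizure with stunned posture, forelimb automatisms, clonus, vibrissae twitching and Straub tail. Scored as number of animals protected / number tested (4 per group) at 0.5 and 2 h.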

Mus musculus [29] = test: Anticonvulsant activity in CF-1 mouse assessed as protection against 44 mA current-induced seizure at 100 mg/kg, ip after 0.5 hrs by 6 Hz psychomotor test; format: functional, organism-based; how it was run: as §6
Mus musculus [30] = test: Anticonvulsant activity in CF-1 mouse assessed as protection against 44 mA current-induced seizure at 300 mg/kg, ip after 0.5 hrs by 6 Hz psychomotor test; format: functional, organism-based; how it was run: as §6
Mus musculus [31] = test: Anticonvulsant activity in CF-1 mouse assessed as protection against 44 mA current-induced seizure at 30 mg/kg, ip after 2 hrs by 6 Hz psychomotor test; format: functional, organism-based; how it was run: as §6
Mus musculus [32] = test: Anticonvulsant activity in CF-1 mouse assessed as protection against 44 mA current-induced seizure at 100 mg/kg, ip after 2 hrs by 6 Hz psychomotor test; format: functional, organism-based; how it was run: as §6
Mus musculus [33] = test: Anticonvulsant activity in CF-1 mouse model of maximal electroshock-induced seizure assessed as suppression of tonic hind limb extension at 30 mg/kg, ip measured at 2 hrs post dose; format: functional, organism-based
Mus musculus [34] = test: Anticonvulsant activity in CF-1 mouse model of maximal electroshock-induced seizure assessed as suppression of tonic hind limb extension at 100 mg/kg, ip measured at 2 hrs post dose; format: functional, organism-based
[35] = Neurotoxicity in CF-1 mouse at 30 mg/kg, ip measured after 2 hrs by rotarod test; format: toxicity, organism-based; settings: in vivo; how it was run: as §4
[36] = Neurotoxicity in CF-1 mouse at 100 mg/kg, ip measured after 2 hrs by rotarod test; format: toxicity, organism-based; settings: in vivo; how it was run: as §4
[37] = Neurotoxicity in CF-1 mouse at 300 mg/kg, ip measured after 2 hrs by rotarod test; format: toxicity, organism-based; settings: in vivo; how it was run: as §4

CNC(=O)C(C)NC(=O)COc1c(C)cccc1C (stereo unspecified)
inactive: Activity (Mus musculus [3]) | Activity (Mus musculus [5]) | Activity (Mus musculus [6]) | Activity (Mus musculus [7]) | Activity (Mus musculus [8]) | Activity (Mus musculus [9]) | Activity (Mus musculus [10]) | Activity (Mus musculus [11]) | Activity (Mus musculus [12]) | Activity (Mus musculus [13]) | Activity (Rattus norvegicus [19]) | Activity (Rattus norvegicus [20]) | Activity (Rattus norvegicus [21])
active: Activity (Mus musculus [4])
Toxic: Activity [15]
Non-Toxic: Activity [1] | Activity [2] | Activity [14] | Activity [16] | Activity [17] | Activity [18] | Activity [22] | Activity [23] | Activity [24]

NC(=O)N1c2ccccc2C=Cc2ccccc21 [CARBAMAZEPINE]
364 mg/kg: TD50 at 2 h [25]
75%: %max (Mus musculus [26])

Cc1cccc(C)c1OCC(=O)N[C@H]1CC[C@H](OC(=O)COc2c(C)cccc2C)CC1
inactive: Activity (Mus musculus [3]) | Activity (Mus musculus [4]) | Activity (Mus musculus [28]) | Activity (Mus musculus [29]) | Activity (Mus musculus [30]) | Activity (Mus musculus [31]) | Activity (Mus musculus [32]) | Activity (Mus musculus [33]) | Activity (Mus musculus [34])
Non-Toxic: Activity [14] | Activity [27] | Activity [15] | Activity [35] | Activity [36] | Activity [37]
